Mdm2-MdmX inh – inhibitors of human Mdm2-MdmX association, primary screen, cell-based, luminescence, split luciferase, SaOS-2, uHTS; SaOS-2 split-luciferase Mdm2/MdmX complementation; inhibition, % at 8 µM; 3% of 330,000 active; AID 485346, 2010;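 active = inhibition of at least 50% at 8 µM in the primary screen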
CHOP UPR activ – activators of apoptotic CHOP UPR arm, primary screen, cell-based, CHO-CHOP luciferase reporter, luminescence, uHTS | UPR activation; percent of tunicamycin response over DMSO baseline | activation, % at 10 µM | 0.34% of 330,000 active;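 active = at 10 µM dose, activation of 40% or more, normalized to positive control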;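 note: 100% = tunicamycin at 10 µg/mL and 0% = DMSO alone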
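System: CHO CHOP reporter cells. Amount: 500 cells per well. Buffer or medium: F12 medium, 10% FBS. Compound dosing: one dose, 10 µM in 0.5% DMSO. Incubation: 6 h compound exposure at 37 °C after overnight seeding. Technique: Steady-Glo luciferase luminescence. Benchmarks: tunicamycin and DMSO controls.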
Beta cell apopt – inhibitors of cytokine-induced beta cell apoptosis, primary screen, luminescence. protection from apoptosis, % (concentration not given with the values). AID 435005, 2010. 0.8% of 300,000 active. INS-1E cytokine-induced death, ATP luminescence, 48 h; percent of positive-control rescue, neutral wells zero;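 active = Every replicate reaches about 75%, or at least half do and their mean reaches it too, limit read from the data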;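 note: 0% = cytokine-treated negative control wells and 100% = positive control rescue; higher means more ATP so stronger rescue from cytokine killing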
SKKanGAS inh – S. pyogenes SKKanGAS growth inhibitors in kanamycin, primary screen, streptokinase expression inhibitor project, SKKanGAS strain, BacTiter-Glo luminescence | 6 h | inhibition, % at 7.5 µM | 1.3% of 300,000 active | AID 1662, 2009;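 active = mean replicate score, as percent of positive control median, at least 50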;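 note: strain carries kanamycin resistance gene driven by streptokinase promoter and grows in 40 µg/ml kanamycin; loss of luminescence reflects streptokinase promoter inhibition or plain growth inhibition; 0% = median of DMSO wells and 100% = positive control at its reference dose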
CSC inhib – cancer stem cell viability inhibitors, primary screen, luminescence. cancer stem cell-like cells viability. inhibition, % at 7.5 µM. 1.1% of 300,000 active; in the data active = inhibition above about 75%; tested in HMLE shEcad cells
UPR XBP1 act – activators of adaptive XBP1 UPR arm, primary screen, cell-based, CHO-XBP1 luciferase reporter, luminescence, uHTS; 0.33% of 330,000 active; IRE1-XBP1 UPR activation; percent of tunicamycin response, DMSO as zero; activation, % at 20 µM; AID 463104, 2010;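 active = versus positive control, 20 µM dose yields 30% or more activation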;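 note: 100% = tunicamycin at 10 µg/mL and 0% = DMSO only wells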
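assay system = CHO-XBP1 luciferase reporter cells | amount = 1000 cells/well | buffer or medium = F12 plus 10% FBS | compound dosing = single point, 20 µM final compound, 1% DMSO | incubation = 16-18 h cell attachment at 37 °C, then 6 h compound exposure | detection = Steady-Glo luminescence read | controls = tunicamycin 10 µg/mL and vehicle-only wells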
* hit, by the source's call; nt = no result shown. In the library only some 4.8% were active in any assay of this set; here they are far more common.

SMILES	Mdm2-MdmX inh	CHOP UPR activ	Beta cell apopt	SKKanGAS inh	CSC inhib	UPR XBP1 act
Nc1nonc1C(=O)N/N=C/c1cc2c(cc1Br)OCO2	8.6	0.2	-5.7	-1.5	12.4	-0.2
Cc1ccccc1C(=O)N(CC(=O)Nc1sc(C)c(C)c1C(N)=O)C1CCCC1	20.6	2.7	0.3	5.7	3.0	5.2
COC(=O)c1c(NC(=O)Cc2ccccc2)sc2c1CC(C)(C)NC2(C)C	22.1	-0.4	-7.1	4.9	-5.8	5.0
Cc1ccc2nc3c(c(Nc4ccc(O)cc4)c2c1)CCC3	19.1	-3.4	9.0	-2.9	11.5	-5.7
COC1=C(Nc2ccccc2OC)C(=O)c2ccccc2C1=O	-1.1	-0.3	83.3*	24.3	13.1	0.2
Cc1[nH]c2ccccc2c1/C=C/C(=O)c1ccccc1	0.6	11.7	14.8	-8.0	57.9	0.1
OC(COc1cccc2ccccc12)CN1CCN(c2cccc(Cl)c2)CC1 (stereo not given)	-6.7	-0.2	-3.2	51.6*	36.2	-1.8
O=C(CCC1CCCC1)c1c(O)c2ccccc2oc1=O	29.6	5.8	7.3	54.2*	40.3	5.5
Cc1ccccc1C(=O)Nc1cc(S(=O)(=O)N2CCOCC2)ccc1N1CCN(C)CC1	11.9	-1.1	-1.7	nt	-13.2	0.0
Cc1cccc(CN2CCN(C(c3ccccc3)c3ccc(Cl)cc3)CC2)c1 (stereo not given)	29.6	-0.5	60.7	17.2	85.5*	-8.1
CC(/C=C1\SC(=S)N(NC(=O)c2ccc(O)cc2)C1=O)=C\c1ccccc1	-4.2	1.8	5.6	47.4	76.2*	-4.6
Cc1ccc(S(=O)(=O)N(C)C)cc1NC(=O)CCNC(=O)c1ccco1	30.6	1.1	nt	1.9	-0.5	-5.1
Cc1cccc(NC2CCCCC2NS(=O)(=O)c2ccccc2)c1 (stereo not given)	10.2	-2.8	nt	7.4	nt	0.1
Cc1ccc(NNC(=O)c2ccno2)cc1Cl	-4.2	-0.5	99.3*	7.0	97.0*	-1.0
O=C(CN1C(=O)S/C(=C\C=C\c2ccccc2)C1=O)Nc1ccccc1C(=O)O	8.3	-1.6	0.8	70.3*	22.1	0.2
Cc1cccc(-n2nc3c(c2NC(=O)C(C)C)CSC3)c1	34.3	0.1	-6.3	-2.2	-11.5	-4.2
CCOc1ccc(CSCCNC(=S)Nc2ccc(OC)cc2)cc1	11.8	4.6	-2.0	1.2	4.5	-3.5
C=C(C)[C@@H]1CCC2(C(=O)O)CC[C@]3(C)[C@H](CC[C@@H]4[C@@]5(C)CCC(=O)C(C)(C)[C@@H]5CC[C@]43C)[C@@H]12 (stereo not given in full)	35.6	-0.9	-2.4	104.4*	0.1	9.3
CC1CCc2sc(C(=O)N3CCC(C(N)=O)CC3)cc2C1 (stereo not given)	-19.7	8.0	5.7	nt	-1.0	4.1
Cc1cc(C)c2nc(-c3ccccn3)cc(C(=O)Nc3ccc(S(=O)(=O)Nc4onc(C)c4C)cc3)c2c1	-5.7	-0.7	-2.2	63.8*	-9.8	-3.4
COc1cc(OC)cc(C(=O)Nc2nc3ccccc3[nH]2)c1	-44.5	5.7	3.5	59.0*	4.7	4.2
FC(F)(F)c1cc(-c2ccccc2)nc(N2CCCCCC2)n1	26.3	-1.7	2.0	86.2*	24.1	-0.4
COc1ccc(NC(=O)C(Cl)=C(Cl)Cl)cn1	4.7	-2.0	nt	1.7	nt	-5.0
COc1ccc(/C=C2\CCCCC2=O)cc1	-4.0	1.1	-4.1	-1.2	-9.0	-2.6
Cc1cccc(CSc2ncnc3c2cnn3Cc2ccccc2)c1	-10.0	-2.4	4.1	76.1*	9.7	0.7
SMILES	Mdm2-MdmX inh	CHOP UPR activ	Beta cell apopt	SKKanGAS inh	CSC inhib	UPR XBP1 act
S=c1[nH]nc(-c2cc(-c3ccccc3)n[nH]2)n1/N=C/c1ccc(Br)s1	-13.3	3.4	-10.5	59.5*	52.9	1.5
Cc1ccc(NC(=O)C(C)N2CCN(C)CC2)cc1S(=O)(=O)N1CCOCC1 (stereo not given)	-3.5	0.5	-2.2	nt	0.0	-4.4
C/C(=N\NC(=O)C(=O)Nc1cccc(Cl)c1)c1ccncc1	-5.5	5.4	80.9*	-1.4	36.5	1.9
CCCCOc1ccccc1C1CC(=O)NC2=C1C(=O)CCC2 (stereo not given)	44.5	-1.0	8.2	0.6	-2.8	7.3
O=[N+]([O-])c1ccc(N/N=C/c2c[nH]c3ccccc23)cc1	25.3	9.0	11.9	8.5	96.1*	9.4
CC(=O)NS(=O)(=O)c1ccc(N=c2ssc3c2-c2ccc(C)cc2NC3(C)C)cc1	4.2	2.3	-1.8	81.8*	43.5	-3.2
COCCNC(=S)NNC(=O)c1cccs1	-7.2	0.6	-3.2	-11.1	13.1	1.2
N#CCc1nc2ccc(S(=O)(=O)N3CCOCC3)cc2s1	21.6	2.3	-5.8	1.8	-0.5	0.8
CCOc1ccc(/C(O)=C2/C(=O)C(=O)N(CCCN3CCOCC3)C2c2ccc(C)cc2)cc1C (stereo not given)	8.2	-0.9	-1.7	0.5	19.5	-3.9
Oc1cccc2ccc(/C=C/c3c(F)cccc3Cl)nc12	-58.5	6.0	nt	73.8*	22.1	8.7
CCc1nnc(NS(=O)(=O)c2ccc(NCc3cc(Cl)cc(Cl)c3O)cc2)s1	3.7	-0.1	-1.5	54.3*	19.4	-2.3
O=C(COC(=O)c1cc([N+](=O)[O-])ccc1N1CCOCC1)Nc1ccc(Cl)cc1	25.8	-1.9	nt	17.1	4.2	-1.9
CCCc1ccc(Oc2cn[nH]c2-c2ccc(O)c(C)c2O)cc1	24.4	3.0	nt	88.5*	123.5*	4.2
COc1cc2c(cc1OC)CN(c1ccc(F)cc1[N+](=O)[O-])CC2	10.6	4.3	5.0	3.6	12.5	10.2
CNC(=O)NC(=O)C(C)OC(=O)c1c2c(nc3ccccc13)/C(=C/c1cccs1)CC2 (stereo not given)	-1.0	3.8	-4.0	23.2	93.5*	2.3
FC(F)(F)c1cc(C(F)(F)F)c2ccc(N3CCN(c4ccc(Cl)cc4)CC3)nc2n1	45.2	-0.2	2.0	0.6	13.8	-1.2
O=C(Nc1ccc(Oc2cccc3ccccc23)cc1)c1ccco1	10.4	1.4	14.9	79.3*	-13.2	-1.8
CC(C)N(CCCNC(=O)c1nn(C)c2c1CS(=O)(=O)c1ccccc1-2)Cc1ccccc1	20.8	2.3	-1.5	-2.3	-13.2	-2.3
Brc1ccc(CN2CCN(Cc3c[nH]c4ccccc34)CC2)cc1	39.5	12.8	88.1*	-0.1	6.4	14.0

Source: PubChem
